Values belong to the compound of their own block, whether it stands above or below them.
Columns and labels:
[1] = target: Matrix metalloproteinase-9 (Homo sapiens, UniProt P14780); assay: In vitro inhibition of human MMP-9.
[2] = target: T1, Interstitial collagenase (Homo sapiens, UniProt P03956); assay: In vitro inhibition of human MMP-1.
T1 sequence (P03956 whole entry): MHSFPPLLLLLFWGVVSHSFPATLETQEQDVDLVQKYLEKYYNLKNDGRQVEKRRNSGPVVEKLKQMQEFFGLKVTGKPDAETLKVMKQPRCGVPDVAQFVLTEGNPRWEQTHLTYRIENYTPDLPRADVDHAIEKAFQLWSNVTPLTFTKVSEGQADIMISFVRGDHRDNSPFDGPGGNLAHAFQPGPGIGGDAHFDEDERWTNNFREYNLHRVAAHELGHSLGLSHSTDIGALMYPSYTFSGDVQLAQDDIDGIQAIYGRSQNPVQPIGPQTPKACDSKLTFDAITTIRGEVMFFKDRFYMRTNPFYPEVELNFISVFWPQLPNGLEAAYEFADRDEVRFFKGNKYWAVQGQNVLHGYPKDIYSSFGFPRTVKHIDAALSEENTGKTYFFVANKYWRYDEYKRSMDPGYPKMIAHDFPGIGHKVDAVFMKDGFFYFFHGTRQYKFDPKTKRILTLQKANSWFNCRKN

[3] = target: Disintegrin and metalloproteinase domain-containing protein 17 (Homo sapiens, UniProt P78536)
Chain of Disintegrin and metalloproteinase domain-containing protein 17 (P78536 whole entry, the tested form may be a part): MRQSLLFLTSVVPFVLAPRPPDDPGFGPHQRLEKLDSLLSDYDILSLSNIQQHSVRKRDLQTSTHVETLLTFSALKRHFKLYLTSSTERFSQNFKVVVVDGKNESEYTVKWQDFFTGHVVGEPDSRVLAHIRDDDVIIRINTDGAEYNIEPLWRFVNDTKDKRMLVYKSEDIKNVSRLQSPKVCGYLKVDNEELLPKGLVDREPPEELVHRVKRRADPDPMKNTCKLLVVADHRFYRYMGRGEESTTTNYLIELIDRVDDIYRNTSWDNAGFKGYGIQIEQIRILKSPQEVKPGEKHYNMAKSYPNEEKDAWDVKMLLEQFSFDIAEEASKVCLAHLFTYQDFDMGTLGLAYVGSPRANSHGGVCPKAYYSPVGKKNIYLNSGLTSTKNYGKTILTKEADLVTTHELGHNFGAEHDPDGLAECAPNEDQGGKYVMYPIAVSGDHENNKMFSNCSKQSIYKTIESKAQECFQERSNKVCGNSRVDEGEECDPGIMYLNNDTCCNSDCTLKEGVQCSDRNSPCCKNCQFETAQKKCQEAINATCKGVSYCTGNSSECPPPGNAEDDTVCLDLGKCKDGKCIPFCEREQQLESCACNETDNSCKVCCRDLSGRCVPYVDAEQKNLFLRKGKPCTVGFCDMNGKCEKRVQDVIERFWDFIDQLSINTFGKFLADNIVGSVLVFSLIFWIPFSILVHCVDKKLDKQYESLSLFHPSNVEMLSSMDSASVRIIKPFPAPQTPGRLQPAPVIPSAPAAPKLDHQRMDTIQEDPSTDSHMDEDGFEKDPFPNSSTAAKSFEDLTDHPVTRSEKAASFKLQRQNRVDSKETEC

[4] = test system: Mus musculus; assay: Compound at an oral dose of 30 mg/Kg was tested for the inhibition of LPS-stimulated TNF-alpha release in mouse; format: functional
Method in brief: (§1)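 Mice dosed orally at time zero, then immediately given ip D-galactosamine 20 mg plus LPS 10 μg. One hour later, animals anesthetized and bled by cardiac puncture. Plasma TNF-α quantified by mouse-specific ELISA.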

[5] = target: Stromelysin-1 (Homo sapiens, UniProt P08254); assay: Inhibition of human MMP-3.
Chain of Stromelysin-1 (P08254 whole entry): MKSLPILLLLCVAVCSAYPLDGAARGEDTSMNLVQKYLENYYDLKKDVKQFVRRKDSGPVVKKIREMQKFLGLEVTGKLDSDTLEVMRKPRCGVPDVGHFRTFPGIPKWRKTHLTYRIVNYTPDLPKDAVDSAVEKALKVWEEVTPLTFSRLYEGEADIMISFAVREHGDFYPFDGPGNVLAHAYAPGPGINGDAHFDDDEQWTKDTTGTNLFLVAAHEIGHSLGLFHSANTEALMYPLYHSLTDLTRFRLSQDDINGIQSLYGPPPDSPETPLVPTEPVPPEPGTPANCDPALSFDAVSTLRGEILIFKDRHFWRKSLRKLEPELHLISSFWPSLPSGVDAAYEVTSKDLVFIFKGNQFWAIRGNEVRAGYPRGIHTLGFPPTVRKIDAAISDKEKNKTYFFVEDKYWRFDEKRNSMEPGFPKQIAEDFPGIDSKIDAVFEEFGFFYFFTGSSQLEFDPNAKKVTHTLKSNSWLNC

[6] = Pharmacokinetic data in Beagle dogs at 0.5 mg/kg i.v. dose and 2.0 mg/kg p.o. dose; format: ADME, organism-based, Canis lupus familiaris; details: dog, in vivo, po
[7] = Pharmacokinetic data in Beagle dogs at 2.0 mg/kg oral dose; format: ADME, organism-based, Canis lupus familiaris; set-up: dose 2 mg/kg, route oral; details: dog, in vivo
[8] = Pharmacokinetic data in Beagle dogs at 2.0 mg/kg oral dose.; format: ADME, organism-based, Canis lupus familiaris; set-up: dose 2 mg/kg, route oral; details: dog, in vivo
[9] = Maximal plasma concentration in Beagle dogs after 0.5 mg/kg intravenous dose.; format: ADME, organism-based, Canis lupus familiaris; set-up: dose 0.5 mg/kg, route intravenous; details: dog
Method in brief: (§2)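 Male beagle dogs (~10 kg), two per compound, dosed iv in 10% ethanol solution. Blood sampled before dosing and at 1, 2, 4, 6, 8, 12 and 24 h after. Plasma levels measured by LC/MS/MS after solid-phase extraction (detection limit 10 nM). Parameters reported as mean.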

[10] = target: T2, Matrilysin (Homo sapiens, UniProt P09237); assay: Inhibition of matrix metalloprotease-7
T2 sequence (P09237 whole entry): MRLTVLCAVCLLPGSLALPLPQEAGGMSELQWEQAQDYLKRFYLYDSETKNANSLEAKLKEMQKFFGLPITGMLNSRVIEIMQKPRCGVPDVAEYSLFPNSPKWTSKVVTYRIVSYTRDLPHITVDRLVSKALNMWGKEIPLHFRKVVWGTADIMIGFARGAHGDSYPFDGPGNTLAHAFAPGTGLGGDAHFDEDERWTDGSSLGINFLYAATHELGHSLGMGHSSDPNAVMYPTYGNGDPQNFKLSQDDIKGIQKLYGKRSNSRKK

[11] = target: Matrix metalloproteinase-14 (Homo sapiens, UniProt P50281); assay: Inhibition of matrix metalloprotease-14
[12] = target: Matrix metalloproteinase-15 (Homo sapiens, UniProt P51511); assay: Inhibition of matrix metalloprotease-15
Chain of Matrix metalloproteinase-15 (P51511 whole entry): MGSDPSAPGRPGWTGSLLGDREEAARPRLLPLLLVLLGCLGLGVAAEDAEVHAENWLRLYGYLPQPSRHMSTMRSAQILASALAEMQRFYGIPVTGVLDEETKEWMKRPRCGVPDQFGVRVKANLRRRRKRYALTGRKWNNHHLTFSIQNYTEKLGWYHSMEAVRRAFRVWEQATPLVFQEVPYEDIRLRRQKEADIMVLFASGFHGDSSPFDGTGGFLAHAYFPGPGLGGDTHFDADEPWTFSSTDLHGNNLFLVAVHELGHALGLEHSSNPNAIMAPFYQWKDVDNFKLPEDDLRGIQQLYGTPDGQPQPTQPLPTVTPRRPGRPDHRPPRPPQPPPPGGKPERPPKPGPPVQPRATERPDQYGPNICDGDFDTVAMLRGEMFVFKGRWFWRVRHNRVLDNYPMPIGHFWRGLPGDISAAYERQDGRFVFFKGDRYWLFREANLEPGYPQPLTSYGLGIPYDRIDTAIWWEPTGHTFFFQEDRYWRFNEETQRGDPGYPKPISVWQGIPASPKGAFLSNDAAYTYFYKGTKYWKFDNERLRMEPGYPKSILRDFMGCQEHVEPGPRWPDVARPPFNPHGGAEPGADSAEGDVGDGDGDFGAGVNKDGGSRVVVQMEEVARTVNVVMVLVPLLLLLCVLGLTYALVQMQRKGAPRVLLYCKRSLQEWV

[13] = target: Matrix metalloproteinase-16 (Homo sapiens, UniProt P51512); assay: Inhibition of matrix metalloprotease-16
Chain of Matrix metalloproteinase-16 (P51512 whole entry): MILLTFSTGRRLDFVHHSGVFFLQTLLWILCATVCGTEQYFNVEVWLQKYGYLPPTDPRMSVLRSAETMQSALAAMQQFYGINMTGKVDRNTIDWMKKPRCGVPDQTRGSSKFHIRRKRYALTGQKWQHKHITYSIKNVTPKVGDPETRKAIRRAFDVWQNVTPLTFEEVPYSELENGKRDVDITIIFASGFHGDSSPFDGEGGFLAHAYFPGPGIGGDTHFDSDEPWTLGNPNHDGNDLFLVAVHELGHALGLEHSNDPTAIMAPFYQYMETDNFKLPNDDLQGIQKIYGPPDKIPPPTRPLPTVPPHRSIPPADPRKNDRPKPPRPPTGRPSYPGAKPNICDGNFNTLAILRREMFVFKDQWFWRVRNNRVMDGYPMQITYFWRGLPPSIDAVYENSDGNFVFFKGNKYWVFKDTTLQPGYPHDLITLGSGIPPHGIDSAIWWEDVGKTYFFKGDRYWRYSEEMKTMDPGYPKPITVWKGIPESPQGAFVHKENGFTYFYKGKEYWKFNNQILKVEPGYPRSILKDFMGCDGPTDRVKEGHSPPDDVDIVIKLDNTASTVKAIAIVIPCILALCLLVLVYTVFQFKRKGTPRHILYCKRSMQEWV

[14] = Pharmacokinetic data in Beagle dogs at 0.5 mg/kg intravenous dose.; format: ADME, organism-based, Canis lupus familiaris; set-up: dose 0.5 mg/kg, route intravenous; details: dog, in vivo; method in brief: as §2
[15] = test system: Mus musculus; assay: Compound at an oral dose of 100 mg/Kg was tested for the inhibition of LPS-stimulated TNF-alpha release in mouse; format: functional; method in brief: as §1

Chain of Matrix metalloproteinase-9 (P14780 whole entry): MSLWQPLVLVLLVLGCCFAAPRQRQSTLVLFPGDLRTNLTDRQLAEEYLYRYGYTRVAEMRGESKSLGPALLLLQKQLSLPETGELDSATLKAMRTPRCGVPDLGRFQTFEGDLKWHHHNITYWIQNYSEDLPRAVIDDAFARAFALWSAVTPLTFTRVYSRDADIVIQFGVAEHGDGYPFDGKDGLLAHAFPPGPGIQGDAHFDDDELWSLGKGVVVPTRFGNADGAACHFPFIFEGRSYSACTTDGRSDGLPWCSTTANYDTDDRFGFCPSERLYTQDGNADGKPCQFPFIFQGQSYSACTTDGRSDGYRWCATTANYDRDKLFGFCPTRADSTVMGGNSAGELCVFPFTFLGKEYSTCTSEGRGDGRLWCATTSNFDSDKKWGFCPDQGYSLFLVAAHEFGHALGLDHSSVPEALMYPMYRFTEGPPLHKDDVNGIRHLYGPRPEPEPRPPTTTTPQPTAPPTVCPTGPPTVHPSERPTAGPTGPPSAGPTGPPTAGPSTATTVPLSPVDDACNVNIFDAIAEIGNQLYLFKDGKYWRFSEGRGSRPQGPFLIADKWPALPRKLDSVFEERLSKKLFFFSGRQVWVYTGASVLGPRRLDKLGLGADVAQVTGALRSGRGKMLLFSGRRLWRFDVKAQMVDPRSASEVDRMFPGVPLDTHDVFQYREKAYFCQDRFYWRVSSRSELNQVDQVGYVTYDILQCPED

SMILES: CNC(=O)[C@@H]1CCCCN(C)C(=O)OCCC[C@H](C(=O)NO)[C@@H](CC(C)C)C(=O)N1
Ki [1]: < 1 nM
Ki [2]: < 1 nM
IC50 [3]: 2300 nM

SMILES: CCCCCC[C@H]1C(=O)N[C@H](C(=O)NCCc2ccc(S(N)(=O)=O)cc2)Cc2ccc(cc2)OCCC[C@@H]1C(=O)NO
inhibition in vivo at 30 mg/kg [4]: 26%
IC50 [3]: 480 nM

SMILES: CNC(=O)[C@@H]1CCCCN(C)C(=O)CO[C@H](C(=O)NO)[C@@H](CC(C)C)C(=O)N1
Ki [5]: 3 nM
Ki [1]: 3.9 nM
Ki [2]: < 1 nM
IC50 [3]: 3800 nM

SMILES: CNC(=O)[C@@H]1CCc2ccc(cc2)OCCC[C@H](C(=O)NO)[C@@H](CC(C)C)C(=O)N1
Ki [5]: 48 nM
Ki [1]: 2.1 nM
Ki [2]: 5.3 nM
IC50 [3]: 1000 nM

SMILES: CNC(=O)[C@@H]1CSc2ccccc2NC(=O)CO[C@H](C(=O)NO)[C@@H](CC(C)C)C(=O)N1
Ki [5]: 22.3 nM
Ki [2]: < 1 nM
IC50 [3]: 8000 nM

SMILES: CNC(=O)[C@@H]1Cc2cn(c3ccccc23)CCCCO[C@H](C(=O)NO)[C@@H](CC(C)C)C(=O)N1
Ki [5]: 2.88 nM
Ki [2]: < 1 nM
IC50 [3]: 3700 nM

SMILES: CC(C)C[C@H]1C(=O)N[C@H](C(=O)NCC(=O)N2CCC(O)CC2)CCCCN(C)C(=O)OCCC[C@@H]1C(=O)NO
IC50 [3]: 300 nM

SMILES: CCOC(=O)N1CCC(NC(=O)[C@@H]2CCCCNC(=O)OCCC[C@H](C(=O)NO)[C@@H](CC(C)C)C(=O)N2)CC1
IC50 [3]: 130 nM

SMILES: CCCCCC[C@H]1C(=O)N[C@H](C(=O)N[C@H](CCCCN)C(N)=O)Cc2ccc(cc2)OCCC[C@@H]1C(=O)NO
inhibition in vivo at 30 mg/kg [4]: 36%
IC50 [3]: 760 nM

SMILES: CC(C)C[C@H]1C(=O)N[C@H](C(=O)Nc2ccccc2)CCCCNC(=O)OCCC[C@@H]1C(=O)NO
IC50 [3]: 280 nM

SMILES: CCCCCC[C@H]1C(=O)N[C@H](C(=O)NCc2ccccc2)Cc2ccc(cc2)OCCC[C@@H]1C(=O)NO
IC50 [3]: 2200 nM

SMILES: CNC(=O)[C@@H]1CCCCNC(=O)OCCC[C@H](C(=O)NO)[C@@H](CC(C)C)C(=O)N1
Ki [1]: 1.1 nM
Ki [2]: < 1 nM
IC50 [3]: 1000 nM

SMILES: Cc1csc(NC(=O)[C@@H]2CCCCN(C)C(=O)OCCC[C@H](C(=O)NO)[C@@H](CC(C)C)C(=O)N2)n1
IC50 [3]: 300 nM

SMILES: COc1ccc2c(CCNC(=O)[C@@H]3CCCCNC(=O)OCCC[C@H](C(=O)NO)[C@@H](CC(C)C)C(=O)N3)c[nH]c2c1
IC50 [3]: 94 nM

SMILES: CC(C)C[C@H]1C(=O)N[C@H](C(=O)NCCC(=O)N2CCOCC2)CCCCNC(=O)OCCC[C@@H]1C(=O)NO
IC50 [3]: 170 nM

SMILES: CC(C)C[C@H]1C(=O)N[C@H](C(=O)NCC(=O)NC2CCC2)Cc2ccc(cc2)OCCC[C@@H]1C(=O)NO
inhibition in vivo at 30 mg/kg [4]: 31%
IC50 [3]: 200 nM

SMILES: CC(C)C[C@H]1C(=O)N[C@H](C(=O)NCCc2ccc(S(N)(=O)=O)cc2)Cc2ccc(cc2)OCCC[C@@H]1C(=O)NO
IC50 [3]: 1000 nM

SMILES: CNC(=O)[C@@H](CC(C)C)NC(=O)[C@@H]1CCCCNC(=O)OCCC[C@H](C(=O)NO)[C@@H](CC(C)C)C(=O)N1
IC50 [3]: 100 nM

SMILES: COC(=O)c1csc(NC(=O)[C@@H]2CCCCNC(=O)OCCC[C@H](C(=O)NO)[C@@H](CC(C)C)C(=O)N2)n1
IC50 [3]: 83 nM

SMILES: CNC(=O)[C@@H](C)NC(=O)[C@@H]1CCCCNC(=O)OCCC[C@H](C(=O)NO)[C@@H](CC(C)C)C(=O)N1
IC50 [3]: 270 nM

SMILES: CC(C)C[C@H]1C(=O)N[C@H](C(=O)NCC(=O)N(C)C)Cc2ccc(cc2)OCCC[C@@H]1C(=O)NO
inhibition in vivo at 30 mg/kg [4]: 45%
IC50 [3]: 400 nM

SMILES: CC(C)C[C@H]1C(=O)N[C@H](C(=O)NCC(=O)N2CCN(C)CC2)CCCCN(C)C(=O)OCCC[C@@H]1C(=O)NO
IC50 [3]: 120 nM

SMILES: CC(C)C[C@H]1C(=O)N[C@H](C(=O)NCC(=O)N2CCCCC2)Cc2ccc(cc2)OCCC[C@@H]1C(=O)NO
IC50 [3]: 140 nM

SMILES: CNC(=O)CNC(=O)[C@@H]1CCCCNC(=O)OCCC[C@H](C(=O)NO)[C@@H](CC(C)C)C(=O)N1
IC50 [3]: 120 nM

SMILES: CC(C)C[C@H]1C(=O)N[C@H](C(=O)NCc2ccccc2)CCCCNC(=O)OCCC[C@@H]1C(=O)NO
IC50 [3]: 740 nM

SMILES: CC(C)C[C@H]1C(=O)N[C@H](C(=O)NCc2cccnc2)CCCCNC(=O)OCCC[C@@H]1C(=O)NO
IC50 [3]: 500 nM

SMILES: CCOC(=O)N1CCN(C(=O)CNC(=O)[C@@H]2CCCCNC(=O)OCCC[C@H](C(=O)NO)[C@@H](CC(C)C)C(=O)N2)CC1
IC50 [3]: 130 nM

The next lines start with results.

Ki [1]: < 1 nM
Ki [2]: < 1 nM
IC50 [3]: 1800 nM
SMILES: CNC(=O)[C@@H](Cc1ccc(OC)cc1)NC(=O)[C@H](CC(C)C)[C@H](C)C(=O)NO

IC50 [3]: 820 nM
SMILES: CCCCCC[C@H]1C(=O)N[C@H](C(=O)NCCCn2ccnc2)Cc2ccc(cc2)OCCC[C@@H]1C(=O)NO
inhibition in vivo at 30 mg/kg [4]: 30%

bioavailability [6]: 23%
half-life [7]: 2.2 h
AUC [8]: 1910 ng·h/mL
Cmax [9]: 667 ng/mL
Ki [5]: 7.8 nM
Ki [1]: 1.2 nM
Ki [10]: 1.5 nM
Ki [11]: 140 nM
Ki [12]: 71 nM
Ki [13]: 107 nM
Ki [2]: 13 nM
AUC [14]: 2080 ng·h/mL
Tmax [14]: 1.25 h
clearance [14]: 4.83 mL/min/kg
half-life [14]: 1 h
Vd ([14]; read-out: Vss): 0.33 L/kg
SMILES: CC(C)C[C@H]1C(=O)N[C@H](C(=O)NCC(=O)N2CCOCC2)CCCCNC(=O)OCCC[C@@H]1C(=O)NO

Ki [5]: 16.2 nM
Ki [1]: 3.3 nM
Ki [2]: 1.8 nM
IC50 [3]: 2400 nM
SMILES: CNC(=O)[C@@H]1CCCc2ccc(cc2)OCCC[C@H](C(=O)NO)[C@@H](CC(C)C)C(=O)N1

Ki [1]: 3.6 nM
Ki [2]: 1.4 nM
IC50 [3]: 1600 nM
SMILES: CNC(=O)[C@@H]1CCCCNC(=O)CC[C@H](C(=O)NO)[C@@H](CC(C)C)C(=O)N1

IC50 [3]: 580 nM
SMILES: CC(C)C[C@H]1C(=O)N[C@H](C(=O)NCC(=O)N2CCCC(C(=O)O)C2)CCCCNC(=O)OCCC[C@@H]1C(=O)NO (stereo not given in full)

IC50 [3]: 100 nM
SMILES: CC(C)C[C@H]1C(=O)N[C@H](C(=O)N[C@H](CO)C(=O)N2CCOCC2)CCCCNC(=O)OCCC[C@@H]1C(=O)NO

IC50 [3]: 200 nM
SMILES: CC(C)C[C@H]1C(=O)N[C@H](C(=O)NCC(=O)NC(C)(C)C)Cc2ccc(cc2)OCCC[C@@H]1C(=O)NO
inhibition in vivo at 30 mg/kg [4]: 21%

IC50 [3]: 300 nM
SMILES: CCCCCC[C@H]1C(=O)N[C@H](C(=O)N[C@H](COC(C)(C)C)C(=O)NC)Cc2ccc(cc2)OCCC[C@@H]1C(=O)NO
inhibition in vivo at 30 mg/kg [4]: 18%

IC50 [3]: 190 nM
SMILES: CC(C)C[C@H]1C(=O)N[C@H](C(=O)Nc2ccc(N3CCOCC3)cc2)CCCCNC(=O)OCCC[C@@H]1C(=O)NO

IC50 [3]: 700 nM
SMILES: CNC(=O)[C@@H](C)NC(=O)[C@@H]1Cc2ccc(cc2)OCCC[C@H](C(=O)NO)[C@@H](CC(C)C)C(=O)N1

IC50 [3]: 2500 nM
SMILES: CCCCCC[C@H]1C(=O)N[C@H](C(=O)NC)Cc2ccc(cc2)OCCC[C@@H]1C(=O)NO
inhibition in vivo at 100 mg/kg [15]: 26%

IC50 [3]: 120 nM
SMILES: CC(C)C[C@H]1C(=O)N[C@H](C(=O)Nc2nc(CC(=O)N3CCOCC3)cs2)CCCCNC(=O)OCCC[C@@H]1C(=O)NO

IC50 [3]: 460 nM
SMILES: CC(C)C[C@H]1C(=O)N[C@H](C(=O)NCC(=O)N2CCCC(C)(C)C2)Cc2ccc(cc2)OCCC[C@@H]1C(=O)NO
